# Test results taken from ChEMBL document CHEMBL1136726, “Synthesis and characterization of iodine-123 labeled 2beta-carbomethoxy-3beta-(4'-((Z)-2-iodoethenyl)phenyl)nortropane. A ligand for in vivo imaging of serotonin transporters by single-photon-emission tomography” (J Med Chem, 2003).
# pKi: −log10 of the molar value.
# How the values were obtained:
# [1] = test system: Rattus norvegicus; assay: Distribution of radioactivity in rat brain region striatum 60 min after intravenous administration of iodine labeled compound in absence of blocker in study 2; assay type: ADME, organism-based; details: in vivo, 1 h
# Summary of the method: (§1)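 Male Sprague–Dawley rats (250–300 g), ketamine-anaesthetised, received [123I]ZIENT (10 μCi) in 0.2 mL 10% ethanol/0.9% NaCl via the tail vein. […] Rats were killed at 60 min with pentobarbital, brain regions dissected and gamma-counted. Values are % dose/g from decay-corrected, background-subtracted counts against the diluted injected dose.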
# [2] = test system: Rattus norvegicus; assay: Distribution of radioactivity in rat brain region prefrontal cortex 60 min after intravenous administration of iodine labeled compound in presence of fluvoxamine blocker in study 1; assay type: ADME, organism-based; details: in vivo, 1 h
# Summary of the method: (§2)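 Male Sprague–Dawley rats (250–300 g), ketamine-anesthetized. Blocker (2 mg/kg) or none was given iv 15 min before tail-vein radioligand (10 µCi in 0.2 mL 10% EtOH/saline). Rats were killed at 60 min with im pentobarbital. Brain regions were dissected, weighed and gamma-counted. % dose/g was taken from decay-corrected, background-subtracted counts versus the injected dose.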
# [3] = test system: Rattus norvegicus; assay: Distribution of radioactivity in rat kidney 120 min after intravenous administration of iodine labeled compound; assay type: ADME, organism-based; details: in vivo, 2 h
# Summary of the method: (§3)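 Tail-vein injection of [123I]ZIENT (10 μCi in 0.2 mL 10% EtOH/0.9% NaCl, then 0.4 mL saline flush) into ketamine-anaesthetised male Sprague–Dawley rats (225–300 g). Animals were killed by cardiac excision at set times. Organs were excised, rinsed, blotted, weighed and gamma-counted. % dose/g was calculated against diluted aliquots of injectate. Mean ± SE, n=4–5.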
# [4] = test system: Rattus norvegicus; assay: Distribution of radioactivity in rat brain region prefrontal cortex 60 min after intravenous administration of iodine labeled compound in presence of RTI-113 blocker in study 1; assay type: ADME, organism-based; details: in vivo, 1 h; summary of the method: as §2
# [5] = test system: Rattus norvegicus; assay: Distribution of radioactivity in rat liver 30 min after intravenous administration of iodine labeled compound; assay type: ADME, organism-based; details: in vivo, 0.5 h; summary of the method: as §3
# [6] = test system: Rattus norvegicus; assay: Distribution of radioactivity in rat brain region hypothalamus 60 min after intravenous administration of iodine labeled compound in presence of fluvoxamine blocker in study 1; assay type: ADME, organism-based; details: in vivo, 1 h; summary of the method: as §2
# [7] = test system: Rattus norvegicus; assay: Distribution of radioactivity in rat brain region striatum 60 min after intravenous administration of iodine labeled compound in presence of reboxetine blocker in study 2; assay type: ADME, organism-based; details: in vivo, 1 h; summary of the method: as §1
# [8] = test system: Rattus norvegicus; assay: Distribution of radioactivity in rat blood 120 min after intravenous administration of iodine labeled compound; assay type: ADME, organism-based; details: in vivo, 2 h
# Summary of the method: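 Male Sprague–Dawley rats (225–300 g) under ketamine received 10 µCi radioligand in 0.2 mL 10% EtOH/0.9% NaCl via tail vein, then a saline flush. Killed by cardiac excision at set times. Organs were excised, weighed and gamma-counted. % dose/g was taken against diluted injectate. Mean ± SE and range, n=4 (5 min) or 5 (30–120 min).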
# [9] = test system: Rattus norvegicus; assay: Distribution of radioactivity in rat brain pons 60 min after intravenous administration of iodine labeled compound; assay type: ADME, organism-based; details: in vivo, 1 h
# Summary of the method: (§4)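 Male Sprague–Dawley rats (225–300 g) under ketamine received 10 µCi radioligand iv (tail vein) in 10% EtOH/saline. Hypothalamus, prefrontal cortex, striatum, pons and cerebellum were dissected, weighed and gamma-counted. % injected dose/g was taken from decay-corrected counts versus diluted dose. Mean ± SE and range, n=5 (5, 30 min) or 4 (60, 120 min).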
# [10] = test system: Rattus norvegicus; assay: Distribution of radioactivity in rat spleen 60 min after intravenous administration of iodine labeled compound; assay type: ADME, organism-based; details: in vivo, 1 h; summary of the method: as §3
# [11] = test system: Rattus norvegicus; assay: Distribution of radioactivity in rat brain region frontal cortex 60 min after intravenous administration of iodine labeled compound in presence of fluvoxamine blocker in study 1; assay type: ADME, organism-based; details: in vivo, 1 h; summary of the method: as §2
# [12] = test system: Rattus norvegicus; assay: Distribution of radioactivity in rat liver 5 min after intravenous administration of iodine labeled compound; assay type: ADME, organism-based; details: in vivo; summary of the method: as §3
# [13] = test system: Rattus norvegicus; assay: Distribution of radioactivity in rat muscle tissue 120 min after intravenous administration of iodine labeled compound; assay type: ADME, organism-based; details: in vivo, 2 h; summary of the method: as §3
# [14] = target: Sodium-dependent dopamine transporter (Homo sapiens, UniProt Q01959); assay: In vitro competitive binding versus [N-methyl-3H]WIN-35428 in murine kidney cells transfected with cDNA for human dopamine transporter (DAT); assay type: cell-based
# [15] = test system: Rattus norvegicus; assay: Distribution of radioactivity in rat testis 60 min after intravenous administration of iodine labeled compound; assay type: ADME, organism-based; details: in vivo, 1 h; summary of the method: as §3
# [16] = test system: Rattus norvegicus; assay: Ratio of distribution of radioactivity in rat brain region prefrontal cortex and cerebellum 60 min after intravenous administration of iodine labeled compound in presence of fluvoxamine blocker in study 1; assay type: ADME, organism-based; details: in vivo, 1 h
# [17] = test system: Rattus norvegicus; assay: Distribution of radioactivity in rat brain prefrontal cortex 30 min after intravenous administration of iodine labeled compound; assay type: ADME, organism-based; details: in vivo, 0.5 h; summary of the method: as §4
# [18] = test system: Rattus norvegicus; assay: Ratio of distribution of radioactivity in rat brain region striatum and cerebellum 60 min after intravenous administration of iodine labeled compound in absence of blocker in study 1; assay type: ADME, organism-based; details: in vivo, 1 h
# [19] = test system: Rattus norvegicus; assay: Distribution of radioactivity in rat brain region pons 60 min after intravenous administration of iodine labeled compound in absence of blocker in study 1; assay type: ADME, organism-based; details: in vivo, 1 h; summary of the method: as §2
# [20] = test system: Rattus norvegicus; assay: Distribution of radioactivity in rat heart 60 min after intravenous administration of iodine labeled compound; assay type: ADME, organism-based; details: in vivo, 1 h; summary of the method: as §3
# [21] = test system: Rattus norvegicus; assay: Distribution of radioactivity in rat testis 30 min after intravenous administration of iodine labeled compound; assay type: ADME, organism-based; details: in vivo, 0.5 h; summary of the method: as §3
# [22] = test system: Rattus norvegicus; assay: Distribution of radioactivity in rat thyroid 30 min after intravenous administration of iodine labeled compound; assay type: ADME, organism-based, Thyroid gland; details: in vivo, 0.5 h; summary of the method: as §3
# [23] = test system: Rattus norvegicus; assay: Ratio of distribution of radioactivity in rat brain region prefrontal cortex and cerebellum 60 min after intravenous administration of iodine labeled compound in absence of blocker in study 1; assay type: ADME, organism-based; details: in vivo, 1 h
# [24] = test system: Rattus norvegicus; assay: Distribution of radioactivity in rat brain pons 120 min after intravenous administration of iodine labeled compound; assay type: ADME, organism-based; details: in vivo, 2 h; summary of the method: as §4
# [25] = test system: Rattus norvegicus; assay: Ratio of distribution of radioactivity in rat brain region pons and cerebellum 60 min after intravenous administration of iodine labeled compound in absence of blocker in study 2; assay type: ADME, organism-based; details: in vivo, 1 h
# [26] = test system: Rattus norvegicus; assay: Ratio of distribution of radioactivity in rat brain prefrontal cortex and cerebellum 5 min after intravenous administration of iodine labeled compound; assay type: ADME, organism-based; details: in vivo
# Summary of the method: (§5)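 Male Sprague–Dawley rats (225–300 g) under ketamine anaesthesia were given [123I]ZIENT (10 μCi) in 0.2 mL 10% EtOH/0.9% NaCl into the tail vein, with a saline flush. Hypothalamus, prefrontal cortex, striatum, pons and cerebellum were dissected and gamma-counted. % injected dose/g came from decay-corrected counts against the diluted injected dose, and region/cerebellum ratios were taken from these. Mean ± SE, n=4–5.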
# [27] = test system: Rattus norvegicus; assay: Ratio of distribution of radioactivity in rat brain region hypothalamus and cerebellum 60 min after intravenous administration of iodine labeled compound in presence of fluvoxamine blocker in study 1; assay type: ADME, organism-based; details: in vivo, 1 h
# [28] = test system: Rattus norvegicus; assay: Ratio of distribution of radioactivity in rat brain hypothalamus and cerebellum 120 min after intravenous administration of iodine labeled compound; assay type: ADME, organism-based; details: in vivo, 2 h; summary of the method: as §5
# [29] = test system: Rattus norvegicus; assay: Ratio of distribution of radioactivity in rat brain striatum and cerebellum 30 min after intravenous administration of iodine labeled compound; assay type: ADME, organism-based; details: in vivo, 0.5 h
# Summary of the method: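 Male Sprague–Dawley rats (225–300 g), ketamine anesthesia, injected via tail vein with [123I]ZIENT (10 μCi in 0.2 mL 10% EtOH/0.9% NaCl, 0.4 mL saline flush). Killed at 5, 30, 60 or 120 min. Striatum and cerebellum dissected, weighed, γ-counted. Decay-corrected %injected dose/g taken against diluted injectate. Ratio is striatum over cerebellum. Four or five rats per time point, mean ± standard error.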
# [30] = test system: Rattus norvegicus; assay: Distribution of radioactivity in rat brain hypothalamus 5 min after intravenous administration of iodine labeled compound; assay type: ADME, organism-based; details: in vivo; summary of the method: as §4
# [31] = test system: Rattus norvegicus; assay: Distribution of radioactivity in rat lung 60 min after intravenous administration of iodine labeled compound; assay type: ADME, organism-based; details: in vivo, 1 h; summary of the method: as §3
# [32] = test system: Rattus norvegicus; assay: Distribution of radioactivity in rat muscle tissue 30 min after intravenous administration of iodine labeled compound; assay type: ADME, organism-based; details: in vivo, 0.5 h; summary of the method: as §3
# Sequence of Sodium-dependent dopamine transporter (Q01959 whole entry): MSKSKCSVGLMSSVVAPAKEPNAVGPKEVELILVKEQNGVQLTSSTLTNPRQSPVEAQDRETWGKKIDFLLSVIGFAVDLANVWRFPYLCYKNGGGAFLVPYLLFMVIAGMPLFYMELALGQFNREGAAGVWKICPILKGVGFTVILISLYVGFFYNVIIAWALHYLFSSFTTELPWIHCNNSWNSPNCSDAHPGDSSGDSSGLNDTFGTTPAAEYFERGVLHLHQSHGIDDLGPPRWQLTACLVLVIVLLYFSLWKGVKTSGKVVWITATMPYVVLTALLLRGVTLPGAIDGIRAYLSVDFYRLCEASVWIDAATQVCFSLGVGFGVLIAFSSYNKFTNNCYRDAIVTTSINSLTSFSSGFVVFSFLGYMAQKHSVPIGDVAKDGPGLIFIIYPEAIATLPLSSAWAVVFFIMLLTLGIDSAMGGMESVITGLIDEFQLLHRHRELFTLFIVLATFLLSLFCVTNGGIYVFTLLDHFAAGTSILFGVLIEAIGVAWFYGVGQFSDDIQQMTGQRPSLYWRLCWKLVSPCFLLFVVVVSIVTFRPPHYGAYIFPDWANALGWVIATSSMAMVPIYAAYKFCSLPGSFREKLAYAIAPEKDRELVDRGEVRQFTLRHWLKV
compound,measurement,setting,value
COC(=O)[C@@H]1C2CCC(C[C@@H]1c1ccc(/C=C\I)cc1)N2 (some centres not stated),Distribution (dose/g),[1],0.63%
same,Distribution (dose/g),[2],0.28%
same,Distribution (dose/g),[3],0.31%
same,Distribution (dose/g),[4],0.78%
same,Distribution (dose/g),[5],0.31%
same,Distribution (dose/g),[6],0.31%
same,Distribution (dose/g),[7],0.66%
same,Distribution (dose/g),[8],0.31%
same,Distribution (dose/g),[9],0.59%
same,Distribution (dose/g),[10],0.61%
same,Distribution (dose/g),[11],0.27%
same,Distribution (dose/g),[12],0.38%
same,Distribution (dose/g),[13],0.17%
same,pKi,[14],8.46
same,Distribution (dose/g),[15],0.32%
same,Distribution (dose/g),[16],1.65%
same,Distribution (dose/g),[17],0.82%
same,Distribution (dose/g),[18],3.17%
same,Distribution (dose/g),[19],0.62%
same,Distribution (dose/g),[20],0.29%
same,Distribution (dose/g),[21],0.34%
same,Distribution (dose/g),[22],0.49%
same,Distribution (dose/g),[23],3.88%
same,Distribution (dose/g),[24],0.4%
same,Distribution (dose/g),[25],2.79%
same,Distribution (dose/g),[26],1.45%
same,Distribution (dose/g),[27],1.82%
same,Distribution (dose/g),[28],4.92%
same,Distribution (dose/g),[29],2.25%
same,Distribution (dose/g),[30],0.58%
same,Distribution (dose/g),[31],1.41%
same,Distribution (dose/g),[32],0.23%
